What was measured:
[1] = Aqueous solubility of compound at pH 7.4 measured after 24 hrs; format: physicochemical; details: buffer
Method in brief: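 Stock in DMSO diluted to 100 μM in Universal buffer pH 7.4 with 1% DMSO. Agitated on filter plates for 24 h at 25°C, then filtered and the filtrate diluted with acetonitrile. Concentration read by UV absorbance against calibration curves made in buffer/acetonitrile 80:20. At least 3 occasions, using different stocks.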

[2] = Selectivity index, ratio of IC50 for cytotoxicity against African green monkey Vero E6 cells to MIC50 for antimycobacterial activity against Mycobacterium bovis BCG ATCC 35734; format: toxicity, cell-based, Vero C1008; details: read-out: Selectivity Index
[3] = Selectivity index, ratio of IC50 for cytotoxicity against African green monkey Vero E6 cells to MIC50 for antimycobacterial activity against Mycobacterium tuberculosis H37Rv ATCC 27294; format: toxicity, cell-based, Vero C1008; details: read-out: Selectivity Index
Method in brief: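 SI is the ratio of a Vero E6 IC50 to an H37Rv MIC50. Vero E6 cells in DMEM + 10% heat-inactivated FBS, 1% penicillin; 30,000 cells/well, 24 h adherence, then compound for 48 h (0.5% DMSO), 37°C, 5% CO2. MTS read at 490 nm after 3 h; IC50 from sigmoidal viability fit, ≥3 determinations. MIC50 by broth dilution: 50% growth inhibition versus drug-free control.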

SMILES	solubility at 24 h [1] [µM]	selectivity ratio [2]	selectivity ratio [3]
CCCCCCCCn1c2c([n+](CCCC)c1C)C(=O)c1ccccc1C2=O.[Br-]	118	–	–
CCCCn1c2c([n+](C3CCC4(CCCCC4)CC3)c1C)C(=O)c1ccccc1C2=O.[Br-]	118	–	–
Cc1nc2c(n1CCCCCCCCCCC[P+](C1CCCCC1)(C1CCCCC1)C1CCCCC1)C(=O)c1ccccc1C2=O	–	7	–
Cc1nc2c(n1CCCCCCCCCCC[P+](c1ccccc1)(c1ccccc1)c1ccccc1)C(=O)c1ccccc1C2=O	–	11	5
Cc1nc2c(n1CCCCCCCCC[P+](c1ccccc1)(c1ccccc1)c1ccccc1)C(=O)c1ccccc1C2=O	–	21	34

Source: ChEMBL document CHEMBL5104224, “Alkyltriphenylphosphonium turns naphthoquinoneimidazoles into potent membrane depolarizers against mycobacteria” (RSC Med Chem, 2022)
